Measured values gathered from unrelated publications.
Target: D(4) dopamine receptor (DRD4, Homo sapiens, UniProt P21917)
Method: radioligand
Residues used in one study (P21917 1-419): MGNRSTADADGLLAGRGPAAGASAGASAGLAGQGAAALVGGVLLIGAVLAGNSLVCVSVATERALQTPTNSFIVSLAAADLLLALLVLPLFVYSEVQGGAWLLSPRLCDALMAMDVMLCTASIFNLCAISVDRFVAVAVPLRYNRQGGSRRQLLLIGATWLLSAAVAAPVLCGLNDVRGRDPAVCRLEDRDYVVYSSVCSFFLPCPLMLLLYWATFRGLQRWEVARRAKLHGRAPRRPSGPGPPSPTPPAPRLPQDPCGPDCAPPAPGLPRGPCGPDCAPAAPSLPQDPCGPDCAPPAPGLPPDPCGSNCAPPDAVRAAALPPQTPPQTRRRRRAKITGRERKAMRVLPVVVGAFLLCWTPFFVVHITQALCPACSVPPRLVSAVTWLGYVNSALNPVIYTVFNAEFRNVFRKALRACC

| SMILES | effect on | Ki |
| --- | --- | --- |
| CCN(CC)c1ccc(C2Nc3ccc(C(=O)c4ccccc4)cc3NC3=C2C(=O)CC(C)(C)C3)cc1 (centres unmarked) | cell-free assay | 1530 nM |
| O=C1c2ccccc2CCCN1CCCCN1CCN(c2ccccn2)CC1 | ligand displacement | 6.5 nM |
| CCCCCCCNCCCc1ccccc1 | ligand displacement | 390 nM |
| CCOc1c(O)cc(Br)c2c1CN1CCc3cc(OCC(F)F)c(O)cc3[C@@H]1C2 | cell-free assay | 2720 nM |
| Oc1ccc(CCC2=NCCN2CCc2ccccc2)cc1 | ligand displacement | > 10000 nM |
| CCCCN1CCC(COC(=O)c2ccc(N)c(OCF)c2)CC1 | cell-free assay | > 10000 nM |
| Cc1ccc(OC[C@@H]2CN(CCN3CCc4ccccc43)CCO2)cn1 | ligand displacement | 503 nM |
| c1ccc(CCC2=NCCN2CCc2ccccc2)cc1 | ligand displacement | 758 nM |
| CCCCCCCCCCCCNCCCc1ccc([N+](=O)[O-])cc1 | ligand displacement | 1800 nM |
| COc1ccc2c(c1)C(=O)N(CCCN1CCN(c3ccccc3OC)CC1)C2 | ligand displacement | 8.4 nM |
| Oc1cccc(CCC2=NCCN2CCc2ccccc2)c1 | ligand displacement | 589 nM |
